In the library only some 2.2% were active in any assay of this set; here they are far more common.
FXIIa inh 1536: inhibitors of human coagulation factor XIIa; purified FXIIa, Boc-QGR-AMC fluorogenic substrate, 2 h; inhibition, % at 5 µM; hit rate 0.3% among 220,000; in the data active means inhibition above about 40%
Wee1 stabilizer: inhibitors of human Wee1 degradation. HeLa Luc-Wee1K328M stability, luciferase luminescence; 100% = proteasome inhibitor MG132 effect. reporter increase, % at 5 µM. hit rate 1.2% among 220,000. AID 1321;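 active means activation above the mean of all tested compounds plus 3 SD, set per screening run, cut at about 8.8% in these data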;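 further: cells exposed to compound for 20 h before luminescence read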
Target sequence (P30291 whole entry K328M): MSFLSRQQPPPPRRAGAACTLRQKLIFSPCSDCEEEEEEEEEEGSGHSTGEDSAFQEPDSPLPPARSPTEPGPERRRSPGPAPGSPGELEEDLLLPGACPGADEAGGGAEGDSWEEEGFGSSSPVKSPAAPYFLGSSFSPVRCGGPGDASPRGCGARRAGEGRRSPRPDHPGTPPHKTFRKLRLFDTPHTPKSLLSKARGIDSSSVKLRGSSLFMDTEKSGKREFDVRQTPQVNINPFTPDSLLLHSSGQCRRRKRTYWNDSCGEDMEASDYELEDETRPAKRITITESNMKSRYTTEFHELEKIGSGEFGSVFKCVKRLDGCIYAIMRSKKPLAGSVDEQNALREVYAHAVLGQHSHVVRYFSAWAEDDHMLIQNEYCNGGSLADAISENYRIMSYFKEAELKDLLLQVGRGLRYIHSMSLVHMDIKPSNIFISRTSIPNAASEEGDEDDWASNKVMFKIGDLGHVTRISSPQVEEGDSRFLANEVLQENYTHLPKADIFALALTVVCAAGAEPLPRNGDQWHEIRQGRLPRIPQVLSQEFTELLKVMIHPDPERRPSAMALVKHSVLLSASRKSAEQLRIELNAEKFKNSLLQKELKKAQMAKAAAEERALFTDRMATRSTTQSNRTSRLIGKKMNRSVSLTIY
FXIa inh: factor XIa (human) inhibition. purified FXIa, Boc-Glu-Ala-Arg-AMC fluorogenic substrate. inhibition, % at 5 µM. AID 798. hit rate 0.14% among 220,000. P03951;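 active means inhibition of at least 40%; inactive means inhibition below 40%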;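 further: fluorescence of freed AMC excited at 355 nm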
thrombin 1536: blocks human thrombin protease activity; P00734; alpha-thrombin, Boc-VPR-AMC fluorogenic substrate cleavage; inhibition, % at 5 µM; hit rate 0.26% among 220,000; AID 1046;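 active means inhibition at or above 40%; inactive means inhibition below 40%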
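Material: human alpha-thrombin protein; Also added: Boc-VPR-AMC substrate, 15 µM final; Timing: enzyme reaction carried out at room temperature; Signal: fluorescence, ex 355 nm, em 460 nm; Measure: % inhibition of thrombin; Controls: enzyme without compound as high, wells lacking enzyme as low.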
hK5 inh: blocks human kallikrein 5 protease activity. inhibition, % at 5 µM. recombinant hK5, fluorogenic AMC substrate cleavage. hit rate 0.59% among 210,000. AID 873;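 active means inhibition of 40% or more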
Wee1 stab conf: human Wee1 degradation inhibition, confirmation; shares compounds with Wee1 stabilizer; HeLa Luc-Wee1K328M degradation, luminescence; vehicle 0%, proteasome-blocked wells 100%; activation, % at 5 µM; hit rate 4% among 1,100; AID 1410; in the data active means activation above about 8.9%
Large screens that a line does not name were inactive (follow-up assays come after a bar, where shown).

O=P(Oc1ccccc1)(Oc1ccccc1)c1ccccc1	none
O=c1[nH]c(=O)n(Cc2ccco2)c(O)c1C=NCc1ccco1	hK5 inh 44.4
CN1C(=O)NC(=O)/C(=C/c2ccc(C(=O)O)cc2)C1=O	none
CN1CCN(Cc2nc3ccccc3n2C)CC1	none
CC(=O)OC1(c2ccccc2)CC(C(C)(C)C)CN(C(C)(C)C)C1 (configuration not stated)	Wee1 stabilizer 14.5 | Wee1 stab conf inactive
CC(=O)c1c(C)n(CCCOC(C)C)c2ccc(O)cc12	hK5 inh 43.4
CC(Cc1ccsc1)NCc1cn[nH]c1-c1ccc(F)cc1F (configuration not stated)	none
CC12CN3CC(C)(CN(C1)C3c1cccs1)C2O (configuration not stated)	Wee1 stabilizer 12.9 | Wee1 stab conf inactive
O=C(COc1ccccc1)N1CCN(C/C=C/c2ccccc2)CC1	none
CCOc1ccc(-c2c(C)n(-c3ccc(OCC)cc3)c3[n+]2CCCCC3)cc1	FXIIa inh 1536 45.7, FXIa inh 50.9
C[C@]12CCC(=O)C=C1CCC1C2CC[C@@]2(C)C1CC[C@@]2(O)CC#N (some centres not stated)	hK5 inh 61.9
CN(C)C1(CNC(=O)c2ccc(Cl)c(S(=O)(=O)NCc3ccco3)c2)CCCCC1	Wee1 stabilizer 15.3
Cc1ccccc1-n1c(-c2ccoc2)nc2ccccc2c1=O	none
CCN(CC)CCCN=Cc1c(O)n(-c2ccccc2F)c(=O)[nH]c1=O	Wee1 stabilizer 36.2 | Wee1 stab conf inactive
CCCC1C(C#N)=C(N)Oc2c1c(=O)oc1ccccc21 (configuration not stated)	none
O=C(CCl)NCC1CCCO1 (configuration not stated)	none
CC(NCc1ccc(Cl)cc1)C(O)c1ccccc1 (configuration not stated)	Wee1 stabilizer 8.9
O=P(O)(Oc1ccccc1)OC(c1ccccc1)C(F)(F)C(F)(F)F (configuration not stated)	none
CC(=O)Nc1ccccc1C(=O)C(=O)Nc1cccc(C(=O)N2CCC3(CC2)OCCO3)c1	none
COc1ccc(-c2cc(=NCCCCCC(=O)O)c3cc(C)ccc3o2)cc1	Wee1 stabilizer 16.6 | Wee1 stab conf inactive
Cc1nc2ccc(Cl)cc2c(-c2ccccc2)c1C(=O)O	none
CC1CCCC(C)N1/N=C/c1c[nH]c2ccc(Br)cc12 (configuration not stated)	hK5 inh 45.2
Cc1ccc(C(=O)C2(C)N(O)C(C)C(c3cccs3)=[N+]2[O-])cc1 (configuration not stated)	none
C=C(C)CSc1nnc([C@@H](N)Cc2ccccc2)o1	none
CCc1ccc(-n2c(O)c(C(C)=O)c(=O)[nH]c2=O)cc1 (tested in a mixture with another compound)	none
O=C(COc1ccc(Cl)cc1)N1CCN(C/C=C/c2ccccc2)CC1	Wee1 stabilizer 17.4 | Wee1 stab conf inactive
O=c1c2ccccc2[nH]c(=S)n1-c1cccnc1	Wee1 stabilizer 9.7
CN(C)C(=O)CSc1nnc([C@@H](N)Cc2ccccc2)o1	FXIIa inh 1536 60.8, thrombin 1536 61.4
CCc1ccccc1N1C(=O)CC(=O)NC1=O	FXIa inh 42.1, thrombin 1536 46.3
COc1ccccc1N1CCN(Cc2ccc(F)cc2)CC1	Wee1 stabilizer 13.8 | Wee1 stab conf inactive
COc1ccc(C2=CC(c3ccc(OC)c(OC)c3)c3c(c4ccccc4oc3=O)O2)cc1OC (configuration not stated)	none
CC1(C)C2([N+](=O)[O-])CN3CC1([N+](=O)[O-])CN(C2)C3c1cccnc1 (configuration not stated)	Wee1 stabilizer 14.4 | Wee1 stab conf inactive
Cn1c(NN=O)nc2ccccc21	Wee1 stabilizer 15.2 | Wee1 stab conf inactive
COc1ccc(CN2CCN(c3ccccc3F)CC2)cc1O	none
CC12CN3CC(C)(CN(C1)C3c1cccnc1)C2=O (configuration not stated)	none
CCOc1ccc(Cl)cc1CNCCc1ccccc1F	none
O=C(C[N+]12CCC(CC1)C(CO)C2)c1ccc([N+](=O)[O-])cc1 (configuration not stated)	Wee1 stabilizer 14.2 | Wee1 stab conf inactive
CN1CCC(c2c[nH]c3ccccc23)C1 (configuration not stated)	none
O=C1NC(=O)C(=Cc2ccc(OCC(=O)N3CCOCC3)cc2)C(=O)N1	none
CC/C(=N\NC(=O)c1ccccc1)c1c(O)n(Cc2ccccc2)c(=O)[nH]c1=O	Wee1 stabilizer 10.2
Cc1ccccc1C(O)(Cc1ccccc1)C1CN2CCC1CC2 (configuration not stated)	none
COc1cccc(NC(=O)N2CCC3(CC2)OCCO3)c1	none
CCCC(C)C1C(C#N)=C(N)Oc2c1c(=O)oc1ccccc21 (configuration not stated)	hK5 inh 68.0
Cc1ccc(/C=C2/C(=O)NC(=O)N(C)C2=O)cc1	Wee1 stabilizer 8.9
CCOc1ccc([N+](=O)[O-])cc1CNCCc1ccccc1	Wee1 stabilizer 11.0 | Wee1 stab conf inactive
Cc1ccc(-c2nn(Cc3ccccc3)cc2C=O)cc1	Wee1 stabilizer 9.1
CC1(C)C(C(=O)NCc2ccco2)C1(C)C	none
CCOc1ccc(N2C(=O)NC(=O)/C(=C/c3cnc(SC)nc3)C2=O)cc1	Wee1 stabilizer 10.1
COc1ccc(C(C)=O)cc1CC(C(=O)c1ccc(F)cc1)N(C)C (configuration not stated)	none
